Measurements reported in ChEMBL document CHEMBL4706774, “Creation of Fluorescent RXR Antagonists Based on CBTF-EE and Application to a Fluorescence Polarization Binding Assay” (ACS Med Chem Lett, 2021).
Activity calls are given as the source filed them. No cut-off for these calls is given here.

Columns and labels:
[1] = Fluorescence property of compound in MeOH assessed as excitation wavelength by UV-visible spectrophotometric method; format: physicochemical
Outline: (§1)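 Fluorescence excitation and emission spectra recorded on the compound at 1 μM in MeOH solution. Maxima of excitation and emission taken from these spectra.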

[2] = Fluorescence property of compound in MeOH assessed as quantum yield by UV-visible spectrophotometric method; format: physicochemical
[3] = Fluorescence property of compound in EtOH assessed as excitation wavelength by UV-visible spectrophotometric method; format: physicochemical
[4] = biological target: T1, Retinoic acid receptor RXR-alpha (Homo sapiens, UniProt P19793); experiment: Binding affinity to human RXRalpha-LBD (224 to 462 residues) expressed in Escherichia coli BL21(DE3) incubated for 2 hrs by fluorescence assay
T1 sequence (P19793 whole entry): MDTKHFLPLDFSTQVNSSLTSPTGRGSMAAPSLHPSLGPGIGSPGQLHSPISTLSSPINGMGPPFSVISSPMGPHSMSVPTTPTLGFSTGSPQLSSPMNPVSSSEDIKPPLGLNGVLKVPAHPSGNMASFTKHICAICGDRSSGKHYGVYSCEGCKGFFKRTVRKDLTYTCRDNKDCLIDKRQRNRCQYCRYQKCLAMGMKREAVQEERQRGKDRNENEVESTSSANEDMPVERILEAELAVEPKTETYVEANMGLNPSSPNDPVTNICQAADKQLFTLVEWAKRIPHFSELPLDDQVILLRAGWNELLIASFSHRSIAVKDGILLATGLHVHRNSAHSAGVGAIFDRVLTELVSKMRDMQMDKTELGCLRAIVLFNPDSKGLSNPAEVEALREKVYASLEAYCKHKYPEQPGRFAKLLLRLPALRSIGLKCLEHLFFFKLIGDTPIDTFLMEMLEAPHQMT

[5] = Fluorescence property of compound in MeOH assessed as molar extinction coefficient by UV-visible spectrophotometric method; format: physicochemical
[6] = Fluorescence property of compound in MeOH assessed as emission wavelength by UV-visible spectrophotometric method; format: physicochemical; outline: as §1
[7] = Fluorescence property of compound in EtOH assessed as quantum yield by UV-visible spectrophotometric method; format: physicochemical
[8] = Fluorescence property of compound in EtOH assessed as emission wavelength by UV-visible spectrophotometric method; format: physicochemical
[9] = biological target: T2, Retinoic acid receptor RXR-alpha (Homo sapiens) (UniProt P19793); experiment: Antagonist activity against human RXRalpha expressed in COS1 cells incubated for 18 hrs by SEAP reporter gene assay; format: cell-based; details: COS-1, filed as antagonist
T2 sequence (whole entry): T1 sequence (P19793 whole entry)

[10] = Fluorescence property of compound in EtOH assessed as molar extinction coefficient by UV-visible spectrophotometric method; format: physicochemical
[11] = biological target: T1, Retinoic acid receptor RXR-alpha; experiment: Binding affinity to human RXRalpha-LBD (224 to 462 residues) expressed in Escherichia coli BL21(DE3) incubated for 1 hr by fluorescence polarization assay

Row | Compound | Activity [1] | Activity [2] | Activity [3] | Kd [4] | Activity [5] | Activity [6] | Activity [7] | Activity [8] | Activity [9] | Activity [10] | Kd [11]
1 | CC1(C)CCC(C)(C)c2cc(-n3c(C(F)(F)F)nc4cc(C(=O)O)ccc43)c(OCCOCCNc3ccc([N+](=O)[O-])c4nonc34)cc21 | 464 nm | 0.224 | 461 nm | 629 nM | 6.7 10^3L/mol | 530 nm | 0.237 | 527 nm | Active | 8.4 10^3L/mol | –
2 | CC1=CC(C)=[N+]2C1=C(c1ccc(C(=O)NCCOCCOc3cc4c(cc3-n3c(C(F)(F)F)nc5cc(C(=O)O)ccc53)C(C)(C)CCC4(C)C)cc1)c1c(C)cc(C)n1[B-]2(F)F | 499 nm | 0.349 | 499 nm | 761 nM | 2.8 10^4L/mol | 508 nm | 0.471 | 509 nm | Active | 2.8 10^4L/mol | 375 nM
